# Source: ChEMBL document CHEMBL1154326 (J Med Chem, 2009)
# Activity calls are given as the source filed them. The calls are words filed in the database; no cut-off is given here.
# What was measured:
# Histamine H4 receptor [1] = molecular target: T1, Histamine H4 receptor (Homo sapiens, UniProt Q9H3N8); assay: Antagonist activity at human histamine H4 receptor expressed in Sf9 cells coexpressing RGS19 protein by steady-state GTPase assay; assay type: functional
# Summary of the method: (§1)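 Antagonist-mode steady-state GTPase assay in Sf9 membranes: H1R coexpressed with RGS4; H2R as GsαS fusion; H3R coexpressed with Giα2/Gβ1γ2/RGS4; H4R as RGS19 fusion with Giα2/Gβ1γ2. […] MgCl2: H1R/H2R 1.0 mM, H3R/H4R 5.0 mM; H4R plus 100 mM NaCl. [γ-32P]GTP hydrolysis measured over 20 min at 25 °C. pKB from nonlinear sigmoidal fits; duplicate runs.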
# Histamine H2 receptor [2] = molecular target: T2, Histamine H2 receptor (Homo sapiens, UniProt P25021); assay: Antagonist activity at human histamine H2 receptor expressed in Sf9 cells coexpressing GsalphaS protein by steady-state GTPase assay; assay type: functional; summary of the method: as §1
# Histamine H3 receptor [3] = molecular target: T3, Histamine H3 receptor (Homo sapiens, UniProt Q9Y5N1); assay: Antagonist activity at human histamine H3 receptor expressed in Sf9 cells coexpressing Gialpha-2-Gbeta-1-gamma-2 and RGS4 proteins protein by steady-state GTPase assay; assay type: functional; summary of the method: as §1
# Histamine H2 receptor [4] = molecular target: T2, Histamine H2 receptor; assay: Agonist activity at human histamine H2 receptor expressed in Sf9 cells coexpressing GsalphaS protein by steady-state GTPase assay; assay type: functional
# Summary of the method: (§2)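 Sf9 membranes (10-20 μg protein/tube), washed and resuspended in 10 mM Tris-HCl pH 7.4. H2R as hH2R-GsαS fusion; H3R coexpressed with Giα2, Gβ1γ2, RGS4; H4R as hH4R-RGS19 fusion with Giα2, Gβ1γ2. Buffer: 50 mM Tris/HCl pH 7.4, MgCl2 (H2R 1.0 mM; H3R/H4R 5.0 mM), 100 μM EDTA, 100 μM ATP, 100 nM GTP, 100 μM AppNHp, creatine phosphate/kinase, 0.2% BSA; H4R plus 100 mM NaCl.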
# Histamine H4 receptor [5] = molecular target: T1, Histamine H4 receptor; assay: Agonist activity at human histamine H4 receptor expressed in Sf9 cells coexpressing RGS19 protein by steady-state GTPase assay; assay type: functional; summary of the method: as §2
# Histamine H1 receptor [6] = molecular target: T4, Histamine H1 receptor (Homo sapiens, UniProt P35367); assay: Antagonist activity at human histamine H1 receptor expressed in Sf9 cells coexpressing RGS4 by steady-state GTPase assay; assay type: functional; summary of the method: as §1
# Histamine H2 receptor [7] = molecular target: T2, Histamine H2 receptor; assay: Antagonist activity at human histamine H2 receptor expressed in Sf9 cells coexpressing GsalphaS protein by steady-state GTPase assay
# Histamine H2 receptor [8] = molecular target: T2, Histamine H2 receptor; assay: Agonist activity at human histamine H2 receptor expressed in Sf9 cells coexpressing GsalphaS protein at 1 mM by steady-state GTPase assay; assay type: functional
# Histamine H1 receptor [9] = molecular target: T4, Histamine H1 receptor; assay: Displacement of [3H]mepyramine from human histamine H1 receptor expressed in Sf9 cells
# Summary of the method: (§3)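 Competition binding on Sf9 membranes in 12.5 mM MgCl2, 1 mM EDTA, 75 mM Tris/HCl pH 7.4. Protein per tube: 50 μg (H1R, H3R), 120 μg (H4R), 250 μg (H2R). […] 60 min at 25 °C with shaking; PEI-treated GF/C filtration, cold washes, scintillation counting; one-site fits, duplicates.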
# Histamine H3 receptor [10] = molecular target: T3, Histamine H3 receptor; assay: Displacement of [3H]N-alpah-methylhistamine from human histamine H3 receptor expressed in Sf9 cells; summary of the method: as §3
# Histamine H2 receptor [11] = molecular target: T2, Histamine H2 receptor; assay: Displacement of [3H]tiotidine from human histamine H2 receptor expressed in Sf9 cells; summary of the method: as §3
# Histamine H4 receptor [12] = molecular target: T1, Histamine H4 receptor; assay: Displacement of [3H]histamine from human histamine H4 receptor expressed in Sf9 cells; summary of the method: as §3
# Homo sapiens [13] = organism: Homo sapiens; assay: Selectivity for human histamine H4 receptor over human histamine H2 receptor by radioligand displacement assay
# Histamine H4 receptor [14] = molecular target: T1, Histamine H4 receptor; assay: Agonist activity at human histamine H4 receptor expressed in Sf9 cell membrane coexpressing RGS19 protein by steady-state GTPase assay; assay type: functional; summary of the method: as §2
# Homo sapiens [15] = organism: Homo sapiens; assay: Selectivity for human histamine H4 receptor over human histamine H1 receptor by radioligand displacement assay
# Homo sapiens [16] = organism: Homo sapiens; assay: Selectivity for human histamine H4 receptor over human histamine H3 receptor by steady-state GTPase assay
# Histamine H4 receptor [17] = molecular target: T1, Histamine H4 receptor; settings: Sf9
# Histamine H1 receptor [18] = molecular target: T4, Histamine H1 receptor; assay: Agonist activity at human histamine H1 receptor expressed in Sf9 cells coexpressing RGS4 by steady-state GTPase assay; assay type: functional
# Histamine H3 receptor [19] = molecular target: T3, Histamine H3 receptor; assay: Agonist activity at human histamine H3 receptor expressed in Sf9 cells coexpressing Gialpha-2-Gbeta-1-gamma-2 and RGS4 proteins protein by steady-state GTPase assay; assay type: functional; summary of the method: as §2
# T3 sequence (Q9Y5N1 whole entry): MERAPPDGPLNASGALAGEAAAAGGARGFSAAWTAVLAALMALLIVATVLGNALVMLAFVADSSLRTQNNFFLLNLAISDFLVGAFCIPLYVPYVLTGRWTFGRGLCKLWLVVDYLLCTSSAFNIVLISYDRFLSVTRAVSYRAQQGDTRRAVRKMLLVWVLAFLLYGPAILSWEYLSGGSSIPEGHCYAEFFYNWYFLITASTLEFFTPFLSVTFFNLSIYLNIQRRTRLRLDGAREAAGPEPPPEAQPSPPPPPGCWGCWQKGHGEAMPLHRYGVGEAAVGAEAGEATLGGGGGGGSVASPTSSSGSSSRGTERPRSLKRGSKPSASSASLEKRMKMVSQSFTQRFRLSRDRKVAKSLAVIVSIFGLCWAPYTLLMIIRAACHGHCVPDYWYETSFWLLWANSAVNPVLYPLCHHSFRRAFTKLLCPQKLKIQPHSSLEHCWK
# T2 sequence (P25021 whole entry): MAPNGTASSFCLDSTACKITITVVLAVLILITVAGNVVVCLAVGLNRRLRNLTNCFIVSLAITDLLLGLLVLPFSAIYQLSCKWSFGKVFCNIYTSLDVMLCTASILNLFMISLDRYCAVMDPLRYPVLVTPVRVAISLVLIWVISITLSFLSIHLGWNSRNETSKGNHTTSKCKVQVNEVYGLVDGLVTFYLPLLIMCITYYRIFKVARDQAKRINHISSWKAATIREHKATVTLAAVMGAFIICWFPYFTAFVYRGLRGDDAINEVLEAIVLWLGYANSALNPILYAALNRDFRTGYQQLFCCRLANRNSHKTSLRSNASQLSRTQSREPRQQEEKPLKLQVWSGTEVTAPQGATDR
# T1 sequence (Q9H3N8 whole entry, the tested form may be a part): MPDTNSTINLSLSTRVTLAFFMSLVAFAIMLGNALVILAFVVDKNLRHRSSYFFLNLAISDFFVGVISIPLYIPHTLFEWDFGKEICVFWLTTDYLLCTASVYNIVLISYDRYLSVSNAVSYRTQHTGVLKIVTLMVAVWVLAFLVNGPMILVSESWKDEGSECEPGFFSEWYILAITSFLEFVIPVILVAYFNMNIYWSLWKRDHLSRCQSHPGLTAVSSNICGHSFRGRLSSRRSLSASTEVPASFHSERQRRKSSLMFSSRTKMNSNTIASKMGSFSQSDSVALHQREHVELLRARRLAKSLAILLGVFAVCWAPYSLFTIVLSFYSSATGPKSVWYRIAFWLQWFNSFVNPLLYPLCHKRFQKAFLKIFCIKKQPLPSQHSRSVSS
# T4 sequence (P35367 whole entry): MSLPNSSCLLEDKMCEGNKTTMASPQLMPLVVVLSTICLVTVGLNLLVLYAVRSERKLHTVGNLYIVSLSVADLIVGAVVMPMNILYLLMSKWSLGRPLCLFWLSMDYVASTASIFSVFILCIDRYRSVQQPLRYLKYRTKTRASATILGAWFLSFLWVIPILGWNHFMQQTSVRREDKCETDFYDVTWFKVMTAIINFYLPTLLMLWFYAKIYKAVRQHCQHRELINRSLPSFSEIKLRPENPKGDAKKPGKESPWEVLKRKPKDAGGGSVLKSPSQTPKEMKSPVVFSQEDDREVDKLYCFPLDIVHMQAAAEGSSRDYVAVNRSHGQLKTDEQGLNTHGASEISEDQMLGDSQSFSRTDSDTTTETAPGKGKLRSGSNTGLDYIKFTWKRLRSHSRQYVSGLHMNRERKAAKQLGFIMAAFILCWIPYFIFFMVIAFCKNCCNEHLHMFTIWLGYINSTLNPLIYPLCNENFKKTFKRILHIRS
SMILES,pKb (Histamine H4 receptor [1]),pKb (Histamine H2 receptor [2]),pKb (Histamine H3 receptor [3]),EC50 (Histamine H4 receptor [5]) [nM],also measured
CC(C)N/C(=N/C#N)NCCCCCc1c[nH]cn1,6.25,5.57,6.47,,
N=C(NCCCc1c[nH]cn1)NS(=O)(=O)CCc1ccccc1,5.85,,6.57,,EC50 (Histamine H2 receptor [4]): 12000 nM
NC(=O)NC(=NCCCc1cnc[nH]1)NCCCCc1ccccc1,,,,,EC50 (Histamine H2 receptor [4]): 380 nM
N#C/N=C(/NCCCCc1c[nH]cn1)NCCCc1cccnc1,,5.92,6.19,1200,
Cc1[nH]cnc1CSCCN/C(=N\C#N)NCCCc1ccccc1,< 5,5.74,,,
CCN/C(=N\C#N)NCCCCc1c[nH]cn1,,< 5,5.54,708,pKb (Histamine H1 receptor [6]): < 5
NC(=O)NC(=NCCCc1cnc[nH]1)NCCCc1ccccc1,,,,,EC50 (Histamine H2 receptor [4]): 646 nM
N#C/N=C(\NCCSc1ccccc1)NCCc1c[nH]cn1,5.05,< 5,,,
N#C/N=C(/NCCCCc1ccccc1)NCCc1c[nH]cn1,,< 5,,> 10000,pKb (Histamine H2 receptor [7]): < 5
N#CNC(=NCCc1cnc[nH]1)NCCCC1CCCCC1,,,,,EC50 (Histamine H2 receptor [4]): 3890 nM
N#C/N=C(/NCCCCc1c[nH]cn1)NCCCc1ccc(F)cc1,6.59,5.28,6.11,,
N#C/N=C(\NCCc1ccccc1)NCCc1c[nH]cn1,5.18,,,,Activity (Histamine H2 receptor [8]): inactive
N#C/N=C(\NCCc1c[nH]cn1)NCCc1c[nH]c2ccccc12,< 5,,,,pKb (Histamine H2 receptor [7]): < 5
NC(=O)/N=C(\NCCCCc1c[nH]cn1)NCCCc1ccccc1,7.07,,6.44,,Activity (Histamine H4 receptor [5]): inactive
N#C/N=C(/NCCCC1CCCCC1)NCCc1c[nH]cn1,5.57,,,,
N#CNC(=NCCCCc1cnc[nH]1)NCCCc1ccccc1,,,,151,
CC(C)CN/C(=N\C#N)NCCCCc1c[nH]cn1,,< 5,5.47,120,pKb (Histamine H1 receptor [6]): < 5
CN/C(=N\C#N)NCCCCCc1c[nH]cn1,6.54,5.66,6.38,,
N#C/N=C(/NCCCc1c[nH]cn1)NCCC(c1ccccc1)c1ccccc1,< 5,< 5,,,
N#C/N=C(\NCCCCCc1c[nH]cn1)NCCSc1ccccc1,6.85,5.21,6.74,,
N#C/N=C(/NCCCCCc1c[nH]cn1)NCCCc1ccccc1,6.96,5.28,6.55,,
N#C/N=C(/NCCCCc1c[nH]cn1)NCCCC1CCCCC1,6.35,< 5,5.82,,
N#C/N=C(\NCCCCc1ccccc1)NCCCCc1c[nH]cn1,6.34,5.03,5.54,,
NC(=O)/N=C(/NCCCc1ccccc1)NCCc1c[nH]cn1,5.89,,8.42,,pKb (Histamine H1 receptor [6]): < 5; EC50 (Histamine H2 receptor [4]): 2000 nM
N#C/N=C(/NCCCCc1c[nH]cn1)NCCSc1ccccc1,,< 5,6,33.9,Ki (Histamine H1 receptor [9]): 25700 nM; Ki (Histamine H3 receptor [10]): 525 nM; Ki (Histamine H2 receptor [11]): 4070 nM; Ki (Histamine H4 receptor [12]): 57.5 nM; Selectivity ratio (Homo sapiens [13]): 70; Activity (Histamine H4 receptor [14]): > 10 nM; Selectivity ratio (Homo sapiens [15]): 450; Selectivity ratio (Homo sapiens [16]): 30; pKb (Histamine H1 receptor [6]): < 5
N/C(=N/CCc1ccc(I)cc1)SCCCc1cnc[nH]1,,,,,Kinact (Histamine H4 receptor [17]): 13 nM
N#C/N=C(/NCCCc1c[nH]cn1)NCCc1ccccc1,5.32,< 5,,,Activity (Histamine H2 receptor [8]): inactive
CC(CCN/C(=N\C#N)NCCCCc1c[nH]cn1)c1ccccc1 (stereo unspecified),,< 5,6.19,,pKb (Histamine H1 receptor [6]): < 5

SMILES,pKb (Histamine H4 receptor [1]),pKb (Histamine H2 receptor [2]),pKb (Histamine H3 receptor [3]),EC50 (Histamine H4 receptor [5]) [nM],also measured
Cc1ccc(S(=O)(=O)NC(=N)NCCCc2c[nH]cn2)cc1,5.85,,6.11,,pKb (Histamine H1 receptor [6]): < 5; EC50 (Histamine H2 receptor [4]): 12000 nM
N#C/N=C(/NCCCCc1c[nH]cn1)NCCCc1ccccn1,,5.48,5.89,575,
N#C/N=C(/NCCc1c[nH]cn1)NCCC(c1ccccc1)c1ccccc1,< 5,< 5,,,
Cc1nc[nH]c1CCN [4-METHYLHISTAMINE],,,,70.8,Activity (Histamine H2 receptor [8]): inactive; EC50 (Histamine H1 receptor [18]): 15800 nM; EC50 (Histamine H2 receptor [4]): 2880 nM
N#C/N=C(\NCCCc1ccccc1)NCCCc1c[nH]cn1,,5.25,5.72,759,EC50 (Histamine H2 receptor [4]): 14100 nM
N#C/N=C(/NCCCCc1c[nH]cn1)NCCCc1ccncc1,,5.11,6.11,,
CC(C)N/C(=N\C#N)NCCCCc1c[nH]cn1,,< 5,5.49,331,pKb (Histamine H1 receptor [6]): < 5
CN/C(=N\C#N)NCCCCc1c[nH]cn1,,< 5,5.68,955,pKb (Histamine H1 receptor [6]): < 5
NC(=O)/N=C(/NCCCc1ccccc1)NCCCc1c[nH]cn1,6.77,,6.23,,pKb (Histamine H1 receptor [6]): < 5
N#C/N=C(/NCCCc1c[nH]cn1)NCCSc1ccccc1,,< 5,,1290,EC50 (Histamine H2 receptor [4]): 7240 nM
Cc1[nH]cnc1CSCCN/C(=N/C#N)NCCC(c1ccccc1)c1ccccc1,,,,> 10000,pKb (Histamine H2 receptor [7]): 5.8
CC(CCNC(=NCCCCc1cnc[nH]1)NC#N)c1ccccc1 (stereo unspecified),,,,141,
NC(=O)N=C(NCCCCc1c[nH]cn1)NCCCc1ccccc1,,,,,EC50 (Histamine H2 receptor [4]): 437 nM
N#C/N=C(\N)NCCCCc1c[nH]cn1,,< 5,,,
NC(=O)/N=C(/NCCCCc1ccccc1)NCCCc1c[nH]cn1,6.33,,6.51,,
CC(C)CN/C(=N\C#N)NCCCCCc1c[nH]cn1,6.51,< 5,6.57,,
N#C/N=C(\NCCCCc1ccccc1)NCCCc1c[nH]cn1,5.22,5.03,,,EC50 (Histamine H2 receptor [4]): 8910 nM
N#C/N=C(/NCCCCc1c[nH]cn1)NCCc1ccccc1,,5,5.82,1100,
N#C/N=C(/NCCCCc1c[nH]cn1)NCCCc1ccccc1,,5.25,5.64,,pKb (Histamine H1 receptor [6]): < 5
N#C/N=C(/NCCCc1c[nH]cn1)NCCCC1CCCCC1,5.82,< 5,,,
N#C/N=C(/NCCCc1ccccc1)NCCc1c[nH]cn1,< 5,,5.18,,pKb (Histamine H1 receptor [6]): < 5; EC50 (Histamine H2 receptor [4]): > 10000 nM
CCN/C(=N/C#N)NCCCCCc1c[nH]cn1,6.47,5.37,6.92,,
N#CNC(=NCCCCc1cnc[nH]1)NCCCc1ccncc1,,,,2570,
N#C/N=C(/NCCCCc1c[nH]cn1)NCCc1c[nH]c2ccccc12,5.8,< 5,6.77,,
N#C/N=C(/NCCCCc1c[nH]cn1)NCCC(c1ccccc1)c1ccccc1,5.6,5,,,
N#C/N=C(/NCCCc1c[nH]cn1)NCCc1c[nH]c2ccccc12,5.37,< 5,,,Activity (Histamine H2 receptor [8]): inactive
N#CNC(N)=NCCCCc1cnc[nH]1,,,,170,EC50 (Histamine H3 receptor [19]): 251 nM
